Assay results reported in ChEMBL document CHEMBL1177808, “Benzofuran-substituted urea derivatives as novel P2Y(1) receptor antagonists” (Bioorg Med Chem Lett, 2010).
pIC50, pKi: −log10 of the molar value.

Experiments:
P2Y purinoceptor 1 [1] = biological target: T1, P2Y purinoceptor 1 (Homo sapiens, UniProt P47900); assay: Antagonist activity at P2Y1 expressed in HEK293 cells by FLIPR assay; format: functional, cell-based
How it was run: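 HEK-293 MSRII cells (endogenous P2Y1) grown in DMEM/F12 with 10% FBS, plated 20,000/well, cultured 48 h. Loaded with calcium 3 dye in HBSS pH 7.4 plus 2.5 mM probenecid, 1 h, 37 °C. Calcium flux read on FLIPR; IC50 from non-linear regression; at least three determinations.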

P2Y purinoceptor 1 [2] = biological target: T1, P2Y purinoceptor 1; assay: Displacement of [33P]2-MeS-ADP from human P2Y1 receptor expressed in human U2OS cells at 10 uM by scintillation counting; format: cell-based
How it was run: (§1)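 Membranes from BacMam-transduced U2OS cells expressing human P2Y1, 0.5 µg prebound to 0.5 mg WGA-SPA beads. Radioligand 150 pM [33P]-2-MeS-ADP in 15 mM Hepes, 145 mM NaCl, 0.1 mM MgCl2, 5 mM EDTA, 5 mM KCl, with test compound dilutions or DMSO. Incubated 1 h at room temperature, centrifuged at 2000g, SPA counts read. At least three determinations.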

Platelet [3] = assay: Inhibition of ADP-mediated alpha granule release in human platelet assessed as inhibition of P-selectin expression at 10 uM by flow cytometry; format: functional
How it was run: (§2)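 Human PRP from drug-free volunteers (EDTA 10 mM, 300g 4 min), diluted 1:50 in Hepes-modified Tyrode's buffer pH 7.4. Compound or DMSO added, then immediately ADP 300 nM for 5 min. PE-anti-CD62P for 15 min, fixed 30 min in 2% paraformaldehyde, P-selectin read by flow cytometry.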

Platelet [4] = assay: Inhibition of ADP-mediated alpha granule release in human platelet assessed as inhibition of P-selectin expression by flow cytometry; format: functional, cell-based; how it was run: as §2
P2Y purinoceptor 1 [5] = biological target: T1, P2Y purinoceptor 1; assay: Displacement of [33P]2-MeS-ADP from human P2Y1 receptor expressed in human U2OS cells by scintillation counting; format: cell-based; how it was run: as §1

T1 sequence (P47900 whole entry): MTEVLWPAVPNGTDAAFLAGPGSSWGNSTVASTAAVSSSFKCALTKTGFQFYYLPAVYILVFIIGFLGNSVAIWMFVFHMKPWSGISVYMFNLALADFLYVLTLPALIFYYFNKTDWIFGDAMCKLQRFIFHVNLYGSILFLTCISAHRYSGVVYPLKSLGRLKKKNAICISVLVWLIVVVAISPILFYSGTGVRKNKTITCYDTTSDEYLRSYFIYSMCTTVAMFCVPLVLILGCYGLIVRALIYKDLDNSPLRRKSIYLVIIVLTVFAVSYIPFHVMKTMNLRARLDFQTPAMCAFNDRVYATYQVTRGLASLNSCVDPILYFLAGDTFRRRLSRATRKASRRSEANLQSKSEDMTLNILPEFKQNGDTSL

| Compound | pIC50 (P2Y purinoceptor 1 [1]) | inhibition (P2Y purinoceptor 1 [2]) [%] | inhibition at 10 µM (Platelet [3]) [%] | pIC50 (Platelet [4]) | pKi (P2Y purinoceptor 1 [5]) |
| --- | --- | --- | --- | --- | --- |
| CC(C)c1ccccc1-c1cc2cccc(NC(=O)Nc3ccc(C(C)(C)C)cc3)c2o1 | 5.89 | 72 | 100 | 6.52 | – |
| Cc1ccc(NC(=O)Nc2cccc3cc(-c4ccccc4C(C)C)oc23)cc1C(F)(F)F | 5.80 | 69 | 79 | – | – |
| O=C(Nc1ccc(OC(F)(F)F)cc1)Nc1cccc2cc(-c3ccccc3Cl)oc12 | < 4.60 | – | – | – | – |
| CC(C)c1ccccc1-c1cc2cccc(NC(=O)Nc3ccc(N(C)C)cc3)c2o1 | 4.80 | – | – | – | – |
| CC(C)c1ccccc1-c1cc2cccc(NC(=O)Nc3cccc(C(F)(F)F)c3)c2o1 | 5.30 | 60 | – | – | – |
| CC(C)Oc1ccccc1-c1cc2cccc(NC(=O)Nc3ccc(OC(F)(F)F)cc3)c2o1 | < 4.60 | – | – | – | – |
| CC(C)c1ccccc1-c1cc2cccc(NC(=O)Nc3ccc(OC(F)(F)F)cc3)c2o1 | 5.40 | – | 49 | – | 6.22 |
| CC(C)(C)c1ccccc1-c1cc2cccc(NC(=O)Nc3ccc(OC(F)(F)F)cc3)c2o1 | 5.40 | – | – | – | 6.40 |
| O=C(Nc1ccc(OC(F)(F)F)cc1)Nc1cccc2cc(-c3ccccc3C(F)(F)F)oc12 | 5.20 | – | – | – | 5.60 |
| O=C(Nc1ccc(OC(F)(F)F)cc1)Nc1cccc2cc(-c3cccc(C(F)(F)F)c3)oc12 | < 4.60 | – | – | – | – |
| CCCCOc1ccc(NC(=O)Nc2cccc3cc(-c4ccccc4C(C)C)oc23)cc1 | 5.70 | – | – | – | 6.19 |
| CCCCCc1ccc(NC(=O)Nc2cccc3cc(-c4ccccc4C(C)C)oc23)cc1 | 6.20 | – | – | – | 6.85 |
| CC(C)c1ccccc1-c1cc2cccc(NC(=O)Nc3ccc(Cl)cc3)c2o1 | 5.70 | – | – | – | 6.12 |
